What was measured:
B-cell receptor CD22 [1] = target: T1, B-cell receptor CD22 (Mus musculus, UniProt P35329); assay: Antagonist activity at mouse CD22 after 1 hr by competitive ELISA; type: functional
T1 sequence (P35329 whole entry): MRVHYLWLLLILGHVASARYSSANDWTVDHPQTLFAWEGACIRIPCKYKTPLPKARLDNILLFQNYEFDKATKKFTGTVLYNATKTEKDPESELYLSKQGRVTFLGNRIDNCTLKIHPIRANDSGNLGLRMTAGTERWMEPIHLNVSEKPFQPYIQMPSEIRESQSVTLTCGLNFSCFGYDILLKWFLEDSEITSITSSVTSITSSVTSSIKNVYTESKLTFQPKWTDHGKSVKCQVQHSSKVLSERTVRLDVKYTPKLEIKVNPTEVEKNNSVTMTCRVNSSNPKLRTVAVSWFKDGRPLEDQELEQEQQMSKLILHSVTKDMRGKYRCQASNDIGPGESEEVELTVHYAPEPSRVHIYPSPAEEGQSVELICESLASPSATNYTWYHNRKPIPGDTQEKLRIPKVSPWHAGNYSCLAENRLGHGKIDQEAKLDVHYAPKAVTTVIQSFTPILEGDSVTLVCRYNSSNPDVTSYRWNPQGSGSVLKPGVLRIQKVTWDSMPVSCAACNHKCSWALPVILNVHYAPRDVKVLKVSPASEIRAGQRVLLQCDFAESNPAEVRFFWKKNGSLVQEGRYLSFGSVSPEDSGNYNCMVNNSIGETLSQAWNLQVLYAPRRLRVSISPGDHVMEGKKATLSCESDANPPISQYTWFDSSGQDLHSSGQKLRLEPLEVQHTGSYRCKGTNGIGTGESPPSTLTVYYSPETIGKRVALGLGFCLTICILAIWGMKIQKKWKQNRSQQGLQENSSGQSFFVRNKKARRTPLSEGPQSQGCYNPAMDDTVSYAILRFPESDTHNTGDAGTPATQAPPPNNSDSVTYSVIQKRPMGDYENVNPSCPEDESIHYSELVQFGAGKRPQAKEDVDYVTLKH
Summary of the method: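 Competition ELISA. Wells coated overnight with streptavidin (40 μg/mL in 50 mM NaHCO3, pH 8.5), then loaded 1 h with biotinylated sialoside probe (4 μg/mL in PBS) and blocked 3 h with 0.5% BSA/PBS. Graded inhibitor concentrations were incubated 1 h with 0.5 μg CD22Fc. After PBS/0.05% Tween 20 washes, bound Fc was detected with alkaline phosphatase anti-human IgG Fc. Triplicates, mean ± SD.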

B-cell receptor CD22 [2] = target: T2, B-cell receptor CD22 (Homo sapiens, UniProt P20273); assay: Antagonist activity at human CD22 after 1 hr by competitive ELISA; type: functional
T2 sequence (P20273 whole entry): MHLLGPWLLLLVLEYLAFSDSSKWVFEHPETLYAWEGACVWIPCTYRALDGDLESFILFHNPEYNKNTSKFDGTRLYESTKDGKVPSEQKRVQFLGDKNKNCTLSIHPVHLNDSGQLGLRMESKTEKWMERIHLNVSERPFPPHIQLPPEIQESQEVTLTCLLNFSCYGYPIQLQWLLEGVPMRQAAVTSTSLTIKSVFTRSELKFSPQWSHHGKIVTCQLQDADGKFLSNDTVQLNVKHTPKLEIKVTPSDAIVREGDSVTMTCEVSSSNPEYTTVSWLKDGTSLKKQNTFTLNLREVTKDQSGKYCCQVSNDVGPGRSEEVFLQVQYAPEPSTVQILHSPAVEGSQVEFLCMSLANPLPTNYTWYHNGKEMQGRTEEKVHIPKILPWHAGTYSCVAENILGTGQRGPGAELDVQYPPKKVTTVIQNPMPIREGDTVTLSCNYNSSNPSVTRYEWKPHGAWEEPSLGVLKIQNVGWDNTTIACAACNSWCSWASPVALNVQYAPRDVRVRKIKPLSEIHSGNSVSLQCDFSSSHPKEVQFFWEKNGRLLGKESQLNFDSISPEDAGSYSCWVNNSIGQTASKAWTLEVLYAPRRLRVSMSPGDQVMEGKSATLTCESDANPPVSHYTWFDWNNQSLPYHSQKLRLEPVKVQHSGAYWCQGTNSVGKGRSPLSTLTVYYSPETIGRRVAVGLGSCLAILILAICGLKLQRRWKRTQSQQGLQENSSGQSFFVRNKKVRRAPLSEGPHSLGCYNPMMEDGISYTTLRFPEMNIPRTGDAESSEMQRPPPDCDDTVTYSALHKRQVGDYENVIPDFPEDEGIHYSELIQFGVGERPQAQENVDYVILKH
Summary of the method: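 Neutravidin-precoated plates (1 μg/well, overnight, 4°C) were blocked with 0.5% BSA in HBSS for 30 min at 37°C. Biotinylated Siaα2-6LacNAc-PAA (0.625 μg/mL) was bound 1 h at RT. Inhibitor and precomplexed hCD22-Fc/goat anti-human IgG F(ab')2 were added and bound 30 min at 37°C. After HBSS washes: TMB, H2SO4 stop, OD450. Triplicates, mean ± SD.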

[3] = target: T3, B-cell receptor CD22 (Mus musculus) (UniProt P35329); assay: Ratio of IC50 for 9-(4'-hydroxy-4-biphenyl)acetamido-9-deoxy-Neu5Gca2-6GalOMP to IC50 for compound at mouse CD22
T3 sequence (whole entry): T1 sequence (P35329 whole entry)
Summary of the method: (§1)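 Relative inhibitory potency (rIP) = IC50 of the 9-biphenylacetamido Neu5Gcα2-6GalOMP reference divided by IC50 of the test sialoside, each IC50 taken from the competition ELISA for the respective CD22 species. Values above 1.0 mean tighter binding than the reference.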

[4] = target: B-cell receptor CD22 (Homo sapiens) (UniProt P20273); assay: Ratio of IC50 for 9-(4'-hydroxy-4-biphenyl)acetamido-9-deoxy-Neu5Gca2-6GalOMP to IC50 for compound at human CD22; summary of the method: as §1
[5] = target: T4, Myelin-associated glycoprotein (Homo sapiens, UniProt P20916); assay: Inhibition of human MAG after 1 hr by competitive ELISA; details: in the assay text read “after 30 min” for “after 1 hr”
T4 sequence (P20916 whole entry): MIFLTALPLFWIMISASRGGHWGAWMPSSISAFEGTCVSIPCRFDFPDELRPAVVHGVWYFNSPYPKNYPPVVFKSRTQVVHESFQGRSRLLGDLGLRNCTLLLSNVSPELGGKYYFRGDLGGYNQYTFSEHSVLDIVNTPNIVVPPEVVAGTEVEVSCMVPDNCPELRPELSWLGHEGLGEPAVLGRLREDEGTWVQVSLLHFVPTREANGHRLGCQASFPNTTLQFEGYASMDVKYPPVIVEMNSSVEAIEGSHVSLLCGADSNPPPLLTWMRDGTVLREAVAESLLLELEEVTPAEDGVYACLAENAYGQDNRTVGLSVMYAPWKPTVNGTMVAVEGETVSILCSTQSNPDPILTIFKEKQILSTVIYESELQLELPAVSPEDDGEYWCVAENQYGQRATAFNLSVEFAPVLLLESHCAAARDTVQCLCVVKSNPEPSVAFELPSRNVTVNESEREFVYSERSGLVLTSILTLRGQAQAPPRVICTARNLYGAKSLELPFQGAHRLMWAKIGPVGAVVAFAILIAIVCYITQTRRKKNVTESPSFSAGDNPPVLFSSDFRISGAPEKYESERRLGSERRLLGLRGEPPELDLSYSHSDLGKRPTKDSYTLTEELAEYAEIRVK
Summary of the method: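 Neutravidin plates as for hCD22, with biotinylated Siaα2-3LacNAc-PAA (0.33 μM) bound 1 h at RT. MAG-Fc (~0.12 μg/ml) was pretreated with V. cholerae sialidase (0.4 mU/ml) 45 min, stopped with 1 mM EDTA, then complexed 45 min with goat anti-human IgG F(ab')2 (0.05 μg/mL) and HRP anti-goat F(ab')2 (0.0167 μg/mL). Complex was diluted 3:2, bound with inhibitor 30 min at 37°C, and read by TMB at OD450.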

Homo sapiens = species on record: Homo sapiens; assay: Selectivity ratio of IC50 for human MAG to IC50 for human CD22
[6] = target: T4, Myelin-associated glycoprotein; assay: Inhibition of human MAG after 30 min by competitive ELISA

Compound	IC50 (B-cell receptor CD22 [1]) [µM]	IC50 (B-cell receptor CD22 [2]) [µM]	Ratio IC50 [3]	Ratio IC50 [4]	IC50 [5] [µM]	Ratio IC50 (Homo sapiens)	IC50 [6] [µM]
O=C(CO)N[C@H]1[C@H]([C@H](O)[C@H](O)CNCc2ccc(-c3ccc(O)cc3)cc2)O[C@@](OCc2ccccc2)(C(=O)O)C[C@@H]1O	5.03	0.82	1.2	0.6	9.27	3.4	–
COc1ccc(O[C@@H]2O[C@H](CO[C@]3(C(=O)O)C[C@H](O)[C@@H](NC(=O)CO)[C@H]([C@H](O)[C@H](O)CNC(=O)Cc4ccc(-c5ccc(O)cc5)cc4)O3)[C@H](O)[C@H](O)[C@H]2O)cc1	3.84	–	–	–	–	41.5	136
O=C(Cc1ccc(-c2ccc(F)cc2)cc1)NC[C@@H](O)[C@@H](O)[C@@H]1O[C@@](OCc2ccccc2)(C(=O)O)C[C@H](O)[C@H]1NC(=O)CO	5	–	0.77	–	–	–	–
O=C(CO)N[C@H]1[C@H]([C@H](O)[C@H](O)CNCc2ccc(-c3ccc(O)cc3)cc2)O[C@@](OCc2ccc(-c3ccccc3)cc2)(C(=O)O)C[C@@H]1O	23.3	1.12	0.3	0.5	–	7.4	16.6
O=C(Cc1ccc(-c2ccc(O)cc2)cc1)NC[C@@H](O)[C@@H](O)[C@@H]1O[C@@](OCc2ccccc2)(C(=O)O)C[C@H](O)[C@H]1NC(=O)CO	0.1	0.13	38.4	7	–	712	171
COc1ccc(O[C@@H]2O[C@H](CO[C@]3(C(=O)O)C[C@H](O)[C@@H](NC(=O)CO)[C@H]([C@H](O)[C@H](O)CNCc4ccc(-c5ccc(O)cc5)cc4)O3)[C@H](O)[C@H](O)[C@H]2O)cc1	6.43	0.53	1	1	37.4	11.4	–
O=C(Cc1ccc(-c2ccc(O)cc2)cc1)NC[C@@H](O)[C@@H](O)[C@@H]1O[C@@](OCc2ccc(-c3ccccc3)cc2)(C(=O)O)C[C@H](O)[C@H]1NC(=O)CO	0.19	0.07	20.2	12	–	432	164

Source: ChEMBL document CHEMBL1681770, “CD22-antagonists with nanomolar potency: the synergistic effect of hydrophobic groups at C-2 and C-9 of sialic acid scaffold” (Bioorg Med Chem, 2011)
